Most compounds without a hit are left out; they make up all but 2.1% or so of the library.
GSK3 alpha inh: blocks human GSK-3 alpha kinase. P49840. ADP-Glo luminescence, 60 min. inhibition, % at 10 µM. actives 0.1% (n = 320,000). AID 2650;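 active means more than half of replicates show inhibition above 20%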;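 further: GST-tagged GSK-3 alpha with peptide substrate and 25 µM ATP; 0% = DMSO neutral wells and 100% = GW8510 positive control wells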
STK33 inh: human STK33 kinase inhibition; inhibition, % at 10 µM; actives 0.073% (n = 320,000); AID 2661; Q9BYT3; purified STK33, MBP phosphorylation, ADP-Glo luminescence;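 active means inhibition at or above 25%, using the most active replicate where run in duplicate; inactive means inhibition below 25%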
GSK3B inh: blocks human GSK3beta kinase activity; P49841; GST-GSK3beta kinase, ADP-Glo luminescence, 60 min; stronger effect = lower value; activity score (negative = inhibition), % at 10 µM; actives 0.038% (n = 300,000); AID 2097;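 active means more than half of replicate wells score below -50%, meaning over 50% inhibition versus plate controls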;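 further: 0% = median DMSO wells and -100% = median GW8510 positive control wells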
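test system = GST-tagged human GSK3beta kinase, cell-free | reagent = 25 µM ATP with peptide substrate | dosing = one dose of 10 µM per compound | schedule = 60 min reaction, RT | detection = luminescent ADP-Glo measurement of ADP formed | control set = DMSO neutral wells and GW8510 at 20 µM as positive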
MEKK2 mut-MEK5: signal of MEK5 binding to mutant human MEKK2 PB1 domain; percent response, % at 10 µM; bead flow cytometry, Alexa488-MEK5 binding to MEKK2 mutant; actives 0.35% (n = 290,000); AID 1530; in the data active means percent response above about 24%, passing the limit was not always enough
MEKK2 WT-MEK5: raises or lowers MEK5 binding to wildtype human MEKK2 PB1 domain; Q9Y2U5; bead flow cytometry, Alexa488-MEK5 binding to MEKK2 WT; actives lie on both sides; binding response (% of control), % at 10 µM; actives 1.1% (n = 290,000); AID 1531; in the data active means binding response below about 67% or above about 130%
MEKK3 PB1 HTS: raises or lowers MEK5 binding to the human MEKK3 PB1 domain; Q99759; bead-based flow cytometry, Alexa488-MEK5 binding to MEKK3; actives lie on both sides; 0 = blocked by unlabeled MEK5, 100 = vehicle; binding response (% of control), % at 10 µM; actives 1.4% (n = 290,000); AID 1529;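 active means binding response more than 3 SD above or below the average of its plate-row segment, actives on both sides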;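 further: Alexa488 bead fluorescence after subtracting the streptavidin-only scavenger bead signal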
Target sequence (Q99759 whole entry, looked up, the tested form may be a part): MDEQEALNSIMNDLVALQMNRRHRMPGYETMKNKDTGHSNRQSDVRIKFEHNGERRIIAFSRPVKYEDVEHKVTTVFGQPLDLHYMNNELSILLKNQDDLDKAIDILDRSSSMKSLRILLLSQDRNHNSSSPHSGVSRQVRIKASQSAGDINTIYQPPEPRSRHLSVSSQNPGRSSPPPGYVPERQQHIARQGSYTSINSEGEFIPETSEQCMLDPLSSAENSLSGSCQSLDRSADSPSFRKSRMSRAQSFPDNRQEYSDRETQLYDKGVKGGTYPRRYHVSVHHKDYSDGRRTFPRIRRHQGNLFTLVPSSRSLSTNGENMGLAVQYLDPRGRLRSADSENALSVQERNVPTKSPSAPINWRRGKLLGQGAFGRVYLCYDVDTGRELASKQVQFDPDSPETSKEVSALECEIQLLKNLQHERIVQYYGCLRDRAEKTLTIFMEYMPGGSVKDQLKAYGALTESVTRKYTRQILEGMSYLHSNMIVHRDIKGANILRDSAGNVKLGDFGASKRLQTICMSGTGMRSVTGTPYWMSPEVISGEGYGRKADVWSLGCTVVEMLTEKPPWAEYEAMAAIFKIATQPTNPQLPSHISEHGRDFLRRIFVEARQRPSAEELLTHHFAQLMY
* marks the source's active call; other numbers are inactive results; x = not tested or not shown; [ ] = dose if it differs, or a comment.

SMILES | GSK3 alpha inh | STK33 inh | GSK3B inh | MEKK2 mut-MEK5 | MEKK2 WT-MEK5 | MEKK3 PB1 HTS
CCCNC(=O)OCc1cccnc1Sc1ccc(C)cc1 | -1 | -1 | 1 | -1 | 115 | 118
O=C1/C(=C/c2ccc(O)c(O)c2)Oc2cc(O)ccc21 | 50 | 46* | x | 9 | 107 | 105
COc1ccc(NC(=O)CN(C)C(=O)CCNS(=O)(=O)c2ccc(Br)cc2)cc1 | -1 | -2 | 3 | 6 | 104 | 100
O=C(CSc1nc(C2CCCCC2)n(-c2ccccc2)n1)NCC(F)(F)F | 0 | -2 | 5 | 0 | 107 | 145*
Nc1nc(NCCCN2CCOCC2)nc(Nc2ccc(Cl)cc2)c1[N+](=O)[O-] | 57* | 1 | -27 | 3 | 114 | 108
CC(NC(=O)C12CC3CC(CC(C3)C1)C2)C(=O)N/N=C/C1=C(N2CCOCC2)C(=C\c2cccc([N+](=O)[O-])c2)/CC1 (stereo not given) | -1 | -1 | 3 | -1 | 97 | 98
COc1ccc(NC(=O)Nc2c[nH]c(=O)[nH]c2=O)cc1OC | -2 | -1 | -1 | 4 | 108 | 105
Cc1ccc(C)c(OCC(O)CN2CCC(CN3C(=O)c4cccc5cccc(c45)C3=O)CC2)c1 (stereo not given) | -1 | -1 | -1 | 6 | 162* | 112
COc1ccc(NC(=S)Nc2ccc3cn[nH]c3c2)cc1 | 36 | 39* | -6 | -2 | 98 | 103
CNC(=S)Nc1cccc(-c2cnc3ccccc3n2)c1 | 18 | 26* | -1 | 7 | 102 | 103
CC(C)NC(=S)Nc1ccc2cn[nH]c2c1 | 48 | 58* | -4 | -2 | 92 | 92
CN1C(=O)CS/C1=N\NC(=O)COc1cccc2cccnc12 | -1 | 0 | -1 | -5 | 94 | 98
COc1cc2cccc(OC)c(=O)c2c(O)c1OC | -1 | 1 | 1 | -2 | 97 | 97
CCn1c2ccccc2c2cc(NC(=O)CN3CCCC3)ccc21 | -2 | 1 | 1 | 19 | 139* | 100
COc1ccc(Nc2nc(N)c([N+](=O)[O-])c(NCCO)n2)cc1 | 75* | 21 | -53* | 0 | 103 | 98
COC(=O)C1=C(C)N(Cc2ccccc2)C(=S)N[C@H]1c1cccc(F)c1 | -1 | 2 | 1 | -1 | 98 | 100
Cc1ccc(S(=O)(=O)CC(=O)N(CCCN(C)C)c2nc3ccc(C)cc3s2)cc1 | x | x | 2 | x | x | x
C=CC(=O)Nc1ccc(CN2C(=O)N(c3c(Cl)c(OC)cc(OC)c3Cl)Cc3cnc(NCCCCN(CC)CC)nc32)cc1 | 23 | 80* | x | x | x | x
O=C(Nc1nc2ccccc2[nH]1)c1cccc(F)c1 | -1 | 2 | 1 | 5 | 107 | 103
CCc1ccc(Nc2n[n+](-c3ccccc3)c(-c3ccc(C(=O)O)cc3)s2)cc1 | -2 | 0 | 2 | 3 | 99 | 100
O=C(Nc1cc(C(=O)Nc2ccccc2C(=O)O)cc(C(=O)Nc2ccccc2C(=O)O)c1)c1ccccc1 | 1 | 49* | 3 | 11 | 111 | 104
O=C(/C=C/c1ccc(F)cc1)Nc1nc2ccccc2[nH]1 | -4 | -1 | 3 | 1 | 112 | 208*
O=C1C2C3C=CC(C3)C2C(=O)N1c1ccc(N2CCN(c3ccccn3)CC2)c([N+](=O)[O-])c1 (stereo not given) | -2 | -1 | 1 | -13 | 78 | 90
CCN(c1ccccc1)S(=O)(=O)c1ccc(C(=O)N(CCCN(C)C)c2nc3cc4c(cc3s2)OCO4)cc1 | 2 | -1 | -8 | 25* | 158* | 106
Cc1cc(C(C#N)c2ccccc2F)n2ncnc2n1 (stereo not given) | 55* | -1 | 0 | -10 | 94 | 101
SMILES | GSK3 alpha inh | STK33 inh | GSK3B inh | MEKK2 mut-MEK5 | MEKK2 WT-MEK5 | MEKK3 PB1 HTS
COc1ccc(CC(=O)NCC(=O)N/N=C/c2sccc2C)cc1 | 0 | 1 | 2 | 1 | 101 | 97
COCCNc1nc(-c2cc(C)n(CCc3ccc(OC)cc3)c2C)cs1 | -1 | 0 | -1 | 41 | -5.0* | 80
COc1ccc(CCNC/C=C/c2ccccc2)cc1 | -4 | -1 | -6 | 11 | 127 | 108
COC(=O)c1cccc2c1-c1ccccc1/C2=N/O | 17 | 30* | -4 | x | x | x
CCC(C(=O)OC)(C(=O)OC)c1ccc([N+](=O)[O-])cc1 | -3 | -1 | 0 | -4 | 102 | 106
COc1ccc(CCNC(=O)CCn2c(=O)c3cccn3c3ccc(F)cc32)c(OC)c1OC | 3 | 0 | -6 | 4 | 100 | 100
O=C(CN1CCCC1)Nc1ccccc1Sc1ccccc1 | -1 | -1 | -1 | 5 | 108 | 99
O=S(=O)(Nc1ccc(Cl)cc1)c1cccc2nsnc12 | -1 | -1 | -3 | 7 | 109 | 109
Nc1nonc1-n1nnc(C(=O)N/N=C/c2ccccc2Cl)c1CN1CCOCC1 | 50* | 0 | -2 | 0 | 94 | 98
COc1cc(C(=O)N/N=C(\c2ccccc2)c2ccccn2)cc(OC)c1OC | 1 | -2 | 3 | 0 | 106 | 134*
CCCCc1oc2ccccc2c1C(=O)c1cc(I)c(OCCN(CC)CC)c(I)c1 | -5 | -1 | 6 | 51* | 163* | 119
CCOC(=O)c1c(C)n(-c2ccc(C)cc2)c2ccc(OCC(O)CNCCCO)cc12 (stereo not given) | 7 | 2 | -7 | 40 | 181* | 106
CCC(C)c1ccc(NC(=O)CN(C)CC(=O)Nc2cccc(OC)c2)cc1 (stereo not given) | 0 | -2 | 2 | -6 | -6.0* | 101
Cc1ccccc1-c1nc(CN2CCC(C(=O)NCCCN3CCCC3)CC2)c(C)o1 | 5 | 0 | -4 | 51* | 198* | 102
Cc1nc(N)sc1C(=O)NN | 20 | 1 | -1 | -10 | 94 | 100
O=S(=O)(c1ccc(OCc2ccc(Br)cc2)cc1)N1CCOCC1 | 10 | 0 | x | x | x | x
Cc1ccc(NC(=O)CN(C)CC(=O)N(CC(C)C)c2c(N)n(CC(C)C)c(=O)[nH]c2=O)c(C)c1 | 1 | -1 | x | x | x | x
c1cncc(C2Nc3ccccc3-c3nc4ccccc4n32)c1 (stereo not given) | 10 | 39* | -1 | 9 | 105 | 105
CCCCn1c(=N)n(CC(=O)c2ccc([N+](=O)[O-])cc2)c2ccccc21 | 1 | -1 | -3 | 2 | 115 | 106
CCN(CC)S(=O)(=O)c1cccc(NC(=O)c2cc(-c3cccs3)nn2-c2ccccc2)c1 | -1 | -2 | -3 | -1 | 105 | 103
CCOc1ccc(NC(=O)C2Cc3ccccc3CN2S(=O)(=O)CC)cc1 (stereo not given) | -1 | 1 | -3 | -5 | 95 | 104
